Assay results as given in paper PMC10674630 (Diabetes, Metabolic Syndrome and Obesity, 2023).
Converted amounts (≈) assume the structure as drawn. “Also recorded” adds a separate entry of the source. Where two headings read alike, the source gives them in different places. *1 amine or outer side, *2 acyl side, *3 side chain or, on linkers, in order; H or OH if unused. Where a SMILES comes first, the peptide text is derived from it. Bridges are numbered along the chain shown (N, C = ends). [ ]: non-standard residue; d: D form. X1 = CC(C)CCCCCCCCC[C@H](CC(=O)[*:1])O[*:2]

Columns and labels:
[1] = test system: ATCC 25923; test: Bacterial growth curves, ATCC 25923; format: cell-based, S. aureus
Summary of the method: (§1)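 Cultures of ATCC 25923 and a clinical MRSA strain were diluted to 1×10^6 CFU/mL in MH broth with surfactin at 0, 1/2×MIC, MIC or 2×MIC, with an MH broth-only negative control. Tubes were shaken at 200 rpm and 35 °C for 24 h. OD600 was read at 0, 4, 8, 12 and 24 h. Runs were done in triplicate.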

[2] = test system: icaA; conditions: cited from earlier work
[3] = test system: icaD; conditions: cited from earlier work
[4] = test system: S. aureus (ATCC 25923 and MRSA SA 452); test: Mutant prevention / resistance selection, both strains; format: cell-based; conditions: S. aureus
Summary of the method: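 Strains were grown 24 h in MH broth, centrifuged at 4000×g for 10 min and resuspended to 1×1010 CFU/mL. […] MPC was the lowest concentration preventing colonies. MPC/MIC ratio defined the mutant selection window.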

[5] = test system: SA 095; test: Microbroth dilution MIC, SA 095; format: cell-based, S. aureus; conditions: SA 095 (non-MDR), triplicate
Summary of the method: (§2)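 Surfactin was dissolved in sterile distilled water and tested by broth microdilution in MH broth. Strains were a reference strain and MALDI-TOF-identified clinical isolates from diabetic foot ulcers. MIC was the lowest concentration without visible growth. For MBC, 10 µL from clear wells was plated on MH agar for 24 h at 37 °C, and MBC was the lowest concentration giving no colonies. Tests were run in triplicate.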

[6] = test system: SA 366; test: Microbroth dilution MIC, SA 366; format: cell-based, S. aureus; conditions: SA 366 (MDR), triplicate
Summary of the method: as §2

[7] = test system: S. aureus biofilm; conditions: ref 28 (Liu et al), cited from earlier work
[8] = test system: human red blood cells; test: Human red blood cells hemolysis assay; format: cell-based; conditions: 1 h, 37 °C
Summary of the method: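 Whole blood from healthy human volunteers was spun at 1000×g for 5 min, and the RBCs were washed three times in PBS and resuspended in PBS. RBC suspension was mixed 1:1 with serial surfactin dilutions and incubated 1 h at 37 °C, then supernatant A570 was read. Hemolysis % was scaled between 0.1% DMSO (negative) and 0.1% Triton X-100 (positive).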

[9] = test system: sortaseA; conditions: S. aureus; cited from earlier work
[10] = test system: SA 452
[11] = test system: ATCC 25923
[12] = test system: SA 452; test: Bacterial growth curves, SA 452; format: cell-based, S. aureus; conditions: for Growth inhibition: 24-h exposure, 0, 1/2×MIC, MIC, 2×MIC
Summary of the method: as §1

[13] = test system: penicillinase; test: Penicillinase inhibition assay; format: biochemical
Summary of the method: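 Penicillin K (10,000 U/mL) added at 2:1 to mixture, 1 h at 37 °C. Then 0.01 mol/L iodine for 15 min, back-titrated with 0.01 mol/L Na2S2O3 to colourless, starch indicator near endpoint. Thiosulfate consumed is inversely related to enzyme activity.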

[14] = test system: SA 452 biofilm formation; test: Biofilm inhibition assay; format: cell-based, S. aureus
Summary of the method: (§3)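 Overnight cultures were diluted in TSB containing serial surfactin dilutions (1/64×MIC to 2×MIC) to 1×10^6 CFU/mL and grown in triplicate wells for 24 h at 37 °C. Wells were washed three times with PBS and stained with 0.5% crystal violet for 20 min. After air-drying, stain was solubilised in 95% ethanol for 20 min at room temperature and OD570 was read.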

[15] = test system: SA 452; test: Microbroth dilution MIC, SA 452; format: cell-based, S. aureus; conditions: SA 452 (MRSA), triplicate
Summary of the method: as §2

[16] = test system: fnbB; conditions: S. aureus; cited from earlier work
[17] = test system: ATCC 25923; test: Transmission electron microscopy; format: cell-based, S. aureus; conditions: 5×MIC, 1 h, control 0.05% DMSO
[18] = test system: standard and clinical strains of Staphylococcus aureus; test: MIC and MBC by microbroth dilution, all selected strains; format: cell-based
Summary of the method: as §2

[19] = test system: ATCC 25923 biofilm formation; test: Biofilm inhibition assay; format: cell-based, S. aureus
Summary of the method: as §3

[20] = test system: SA 326; test: Microbroth dilution MIC, SA 326; format: cell-based, S. aureus; conditions: SA 326 (MRSA), triplicate
Summary of the method: as §2

[21] = test system: Gram-negative bacteria; test: Efficacy against Gram-negative bacteria; format: cell-based; conditions: data not shown
[22] = test system: ATCC 25923; test: Microbroth dilution MIC, ATCC 25923; format: cell-based, S. aureus; conditions: triplicate
Summary of the method: as §2

[23] = test system: S. aureus biofilm formation; test: Biofilm inhibition assay; format: cell-based
Summary of the method: as §3

[24] = test system: fnbA; conditions: S. aureus; cited from earlier work
[25] = 1.5 mg/mL, ref 39 (Englerová et al)

With `CC(C)CCCCCCCCC[C@@H]1CC(=O)N[C@@H](CCC(=O)O)C(=O)N[C@@H](CC(C)C)C(=O)N[C@H](CC(C)C)C(=O)N[C@@H](C(C)C)C(=O)N[C@@H](CC(=O)O)C(=O)N[C@H](CC(C)C)C(=O)N[C@@H](CC(C)C)C(=O)O1` [Surfactin, surfactin] (EL[dL]VD[dL]L; linker N-C via X1 (inferred)) the Growth inhibition ([1]; 24-h exposure, 0, 1/2×MIC, MIC, 2×MIC, OD600) was “inhibited the growth of ATCC 25923 and SA 452 in a dose-dependent manner”, the “Growth inhibition at MIC and 2×MIC” value ([1]; MIC and 2×MIC) was “almost completely inhibited” and the “Growth reduction at half the MIC” value ([1]; from 4 h, 1/2×MIC) was “significantly reduced from 4 h”. The “Downregulation of icaA expression” value [2, 25] was 2.82 fold, the “Expression of icaA (in words)” value ([2]; 2×MIC, ref 28 (Liu et al)) was “significantly reduced the expression” and the “Downregulation of icaD expression” value [3, 25] was 1.85 fold. For the same compound, the “Expression of icaD (in words)” value ([3]; 2×MIC, ref 28 (Liu et al)) was “significantly reduced the expression”, the “In vitro resistance development” value [4] was “In vitro resistance was not readily produced” and the MIC [5] was 512 µg/mL (≈ 494 µM). For the same compound, the MIC [6] was 512 µg/mL (≈ 494 µM), the Biofilm removal rate ([7]; 0.2% surfactin, 4 h) was 80% and the “Reduction of biofilm production” value ([7]; one-quarter MIC, S. aureus) was 60%. For the same compound, the “Hemolysis at 16×MIC” value ([8]; 16×MIC, human RBC) was > 5%, the “Hemolysis below 16×MIC” value ([8]; all concentrations less than 16×MIC, human RBC) was “no hemolysis was observed” and the “Concentration at which hemolytic activity (hemolysis > 5%) occurred” value ([8]; human RBC in PBS, A570, Triton X-100 positive control) was 16 ×MIC. The “Cytotoxicity to RBCs (in words)” value ([8]; human RBC) was “limited toxicity on human red blood cells; also recorded: extremely low cytotoxicity to RBCs; also recorded: very low cytotoxicity to erythrocytes”, the “Expression of sortaseA (in words)” value [9] was “inhibit the expression” and the FICI ([10]; surfactin with ampicillin) was 0.133. For the same compound, the “Fold Change” value ([10]; surfactin with ampicillin) was 8, the FICI ([10]; surfactin with ciprofloxacin) was 2 and the FICI ([10]; surfactin with erythromycin) was 2. For the same compound, the FICI ([10]; surfactin with gentamicin) was 0.25, the “Fold Change” value ([10]; surfactin with gentamicin) was 8 and the FICI ([10]; surfactin with oxacillin) was 0.156. For the same compound, the “Fold Change” value ([10]; surfactin with oxacillin) was 8, the FICI ([10]; surfactin with tetracycline) was 0.133 and the “Fold Change” value ([10]; surfactin with tetracycline) was 8. For the same compound, the FICI ([11]; surfactin with ampicillin) was 0.5, the “Fold Change” value ([11]; surfactin with ciprofloxacin) was 2 and the “Fold Change” value ([11]; surfactin with erythromycin) was 8. For the same compound, the FICI ([11]; surfactin with oxacillin) was 0.25, the “Fold Change” value ([11]; surfactin with oxacillin) was 8 and the FICI ([11]; surfactin with tetracycline) was 0.188. The “Fold Change” value ([11]; surfactin with tetracycline) was 8, the Growth inhibition ([12]; OD600) was “inhibited the growth of ATCC 25923 and SA 452 in a dose-dependent manner” and the Growth inhibition ([12]; OD600, listed as surfactin) was “inhibited the growth of both ATCC 25923 and SA 452 in a dose-dependent manner”. For the same compound, the “Growth inhibition at MIC and 2×MIC” value ([12]; MIC and 2×MIC) was “almost completely inhibited”, the “Growth reduction at half the MIC” value ([12]; from 4 h, 1/2×MIC) was “significantly reduced from 4 h” and the “Volume of Na2S2O3 consumed (penicillinase inhibition)” value ([13]; […], 10,000 U/mL penicillinase, 18 h, 35 °C, penicillinase-only control 0.5 mL) was 2.25 mL. The “Penicillinase inhibition (in words)” value ([13]; iodometry) was “directly inhibited penicillinase activity, but not as much as the clavulanate potassium; also recorded: significantly reduced penicillinase activity”, the “MRSA biofilm inhibition at 2×MIC (in words)” value ([14]; MRSA, 2×MIC) was “almost completely inhibited” and the “Biofilm inhibition, dose dependence” value ([14]; SA 452, 1/64×MIC to 2×MIC) was “dose-dependent inhibitory effect”. The “Inhibition of biofilm formation” value ([14]; SA 452, 2×MIC, crystal violet, 24 h, 37°C) was “more than 95%”, the “Concentration from which biofilm inhibition starts” value ([14]; SA 452, crystal violet, OD570, 24 h, 37°C, TSB) was 1/16 and the MIC [15] was 512 µg/mL (≈ 494 µM). For the same compound, the “Expression of fnbB (in words)” value [16] was “inhibit the expression”, the “Cell structure by TEM” value [17] was “damaged structure, leading to cell lysis and death; also recorded: irregular and collapsed surfaces, content leakage, and cell death” and the “Antibacterial activity (in words)” value ([18]; S. aureus from DFUs (non-MDR, MDR, MRSA) and ATCC 25923) was “antibacterial and bactericidal activity against S. aureus strains; also recorded: effectively inhibited the growth of S. aureus”. For the same compound, the “Difference in MICs between strains with different resistance patterns” value ([18]; non-MDR, MDR, MRSA, ATCC 25923) was “no significant difference in MICs”, the “Biofilm inhibition, dose dependence” value ([19]; 1/64×MIC to 2×MIC) was “dose-dependent inhibitory effect” and the “Inhibition of biofilm formation” value ([19]; 2×MIC, crystal violet, 24 h, 37°C) was 80%. The “Concentration from which biofilm inhibition starts” value ([19]; crystal violet, OD570, 24 h, 37°C, TSB) was 1/16, the MIC [20] was 1024 µg/mL (≈ 988 µM) and the “Efficacy against Gram-negative bacteria relative to Gram-positive” value [21] was “less than that of Gram-positive bacteria”. For the same compound, the MIC [22] was 512 µg/mL (≈ 494 µM), the “Biofilm inhibition at 1/16×MIC (in words)” value ([23]; 1/16×MIC) was “significantly inhibited” and the “Biofilm inhibition (in words)” value ([23]; S. aureus) was “significantly prevented the S. aureus biofilm formation; also recorded: dose-dependent inhibitory effect on S. aureus biofilm formation; also recorded: significantly reducing biofilm production”. For the same compound, the “Expression of fnbA (in words)” value [24] was “inhibit the expression”.
